Experimental data from PMC6605687 (The Journal of General Physiology, 2019).
Numbering of substitutions follows the chain as printed.

Legend:
Format in all cases: cell-based
[1] = target: T1, rP2X2 Lys188Arg (Rattus norvegicus, UniProt P49653, K188R); experiment: Two-electrode voltage clamp, oocytes expressing rP2X2 Lys188Arg
T1 sequence (P49653 1-472 K188R): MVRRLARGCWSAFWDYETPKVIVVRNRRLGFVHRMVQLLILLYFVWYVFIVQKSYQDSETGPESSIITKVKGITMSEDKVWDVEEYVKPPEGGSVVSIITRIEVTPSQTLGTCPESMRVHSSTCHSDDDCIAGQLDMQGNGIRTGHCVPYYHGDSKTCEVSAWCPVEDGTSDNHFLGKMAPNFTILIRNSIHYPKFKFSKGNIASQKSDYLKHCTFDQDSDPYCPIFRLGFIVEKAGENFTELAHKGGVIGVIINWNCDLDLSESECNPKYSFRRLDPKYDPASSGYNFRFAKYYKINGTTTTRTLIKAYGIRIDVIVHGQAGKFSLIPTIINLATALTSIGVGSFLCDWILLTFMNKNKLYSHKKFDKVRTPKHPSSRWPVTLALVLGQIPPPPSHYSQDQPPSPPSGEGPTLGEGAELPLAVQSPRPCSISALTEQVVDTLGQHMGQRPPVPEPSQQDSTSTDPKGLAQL
How it was run: (§1)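 Mutations were made by site-directed mutagenesis. Xenopus oocytes were injected with rP2X2 mRNA and incubated in L-15 at 18°C. Two-electrode voltage clamp was done 1–2 days later at −40 mV under ND96 perfusion (pH 7.4). ATP concentration-response currents were normalised and fitted to a one-component Hill equation for EC50 and Hill coefficient. Results are mean ± SEM, tested by one-way ANOVA with Dunnett's test against WT.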

[2] = target: T2, rP2X2 Lys188Gln (Rattus norvegicus, UniProt P49653, K188Q); experiment: Two-electrode voltage clamp, oocytes expressing rP2X2 Lys188Gln
T2 sequence (P49653 1-472 K188Q): T1 sequence (P49653 1-472 K188R) with R188Q
How it was run: as §1

[3] = target: T3, rP2X2 Arg290Lys (Rattus norvegicus, UniProt P49653, R290K); experiment: Two-electrode voltage clamp, oocytes expressing rP2X2 Arg290Lys
T3 sequence (P49653 1-472 R290K): T1 sequence (P49653 1-472 K188R) with R188K, R290K
How it was run: as §1

- EC50 [1]: 57 ± 8 µM
- EC50 [2]: 8700 µM
- EC50 [3]: 460 ± 60 µM
SMILES: Nc1ncnc2c1ncn2[C@@H]1O[C@H](COP(=O)(O)OP(=O)(O)OP(=O)(O)O)[C@@H](O)[C@H]1O [ATP, Adenosine 5′-triphosphate]
